Compound activity: PubChem BioAssay, The Scripps Research Institute Molecular Screening Center
The list is not random: actives were taken first. Their share in the collection is about 4.6%.
OX1R antag-1: human HCRTR1 antagonism; hit rate 0.43% among 330,000; O43613; inhibition, % at 5 µM; CHO/OX1R cells, Fluo-8 calcium fluorescence, orexin A;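 active means inhibition above its plate's threshold, mean inhibition of all tested compounds on the plate plus 3 SD, cut at about 37% in these data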
Target sequence (O43613 whole entry, looked up): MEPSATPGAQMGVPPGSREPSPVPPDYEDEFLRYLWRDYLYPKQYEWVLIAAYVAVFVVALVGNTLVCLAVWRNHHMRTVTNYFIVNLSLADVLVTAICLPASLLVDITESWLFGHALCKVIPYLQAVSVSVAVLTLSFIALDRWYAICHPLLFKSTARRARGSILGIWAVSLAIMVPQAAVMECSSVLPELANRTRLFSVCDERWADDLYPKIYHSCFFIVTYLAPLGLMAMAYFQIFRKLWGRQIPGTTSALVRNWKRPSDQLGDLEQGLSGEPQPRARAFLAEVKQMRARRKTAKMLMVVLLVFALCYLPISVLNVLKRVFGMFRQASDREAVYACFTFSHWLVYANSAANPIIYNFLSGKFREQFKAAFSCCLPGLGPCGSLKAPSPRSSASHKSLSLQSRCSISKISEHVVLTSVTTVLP
TAAR1 antagonist: human TAAR1 antagonism | Q96RJ0 | CHO RD-HGA16 TAAR1, Fluo-8 calcium fluorescence, antagonist | inhibition, % at 3 µM | hit rate 1.5% among 360,000 | AID 624466;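 active means inhibition above a per-plate cutoff, the mean inhibition of test compounds on that plate plus 3 SD, cut at about 49% in these data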
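Assay system: CHO-derived RD-HGA16 cells stably expressing human TAAR1 plus Gα16. Timing: 140 s kinetic read after compound, 140 s after agonist. Technique: kinetic Fluo-8 calcium fluorescence measurement. Measure: % inhibition of agonist calcium response.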
GPR7 antagonist: human neuropeptides B/W receptor 1 antagonism; AID 1861; hit rate 1.1% among 290,000; GPR7-expressing cells, fluorescence antagonist assay; P48145; inhibition, % at 4.4 µM; in the data active means inhibition above about 16%, passing the limit was not always enough;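 further: cells stimulated with the agonist NPW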
TAAR1 agonist: human TAAR1 agonism. Q96RJ0. hit rate 0.99% among 360,000. AID 624467. CHO RD-HGA16 TAAR1, Fluo-8 calcium fluorescence; vehicle wells 0%, saturating PEA agonist 100%. activation, % at 3 µM;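 active means activation above the mean activation of all test compounds in the run plus 3 SD, cut at about 38% in these data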
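Test system: RD-HGA16 (CHO) cells co-expressing Gα16 and hTAAR1; dosing: one-point dosing at 3 µM (nominal); timing: 17-24 h seeding, 75 min 37 °C dye, 30 min RT; signal: kinetic Fluo-8 calcium fluorescence; read-out basis: % activation relative to PEA EC100 response; controls: DMSO and PEA EC100; replicates: n 1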
CHO parental Ca: counter-screen: ATP calcium response change in parental CHO cells. hit rate 0.63% among 330,000. AID 463079. parental CHO-K1, ATP-induced calcium, Fluo-8 fluorescence. inhibition, % at 5.6 µM;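 active means inhibition above that plate's mean sample inhibition plus 3 SD, cut at about 26% in these data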
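Material – parental CHO cells · Reagent – ATP stimulus · Compound – single nominal dose of 5.6 µM per compound · Detection – Fluo-8 fluorescence · Read-out basis – percent inhibition of calcium signal · Controls – ATP-challenged DMSO wells low, unchallenged DMSO wells high · Repeats – no replicates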
OX1R antag-2: blocks the human orexin 1 receptor | inhibition, % at 6.6 µM | hit rate 1.8% among 330,000 | OX1R-expressing cells, FRET antagonist read-out | AID 485270; in the data active means inhibition mostly above about 38%, no sharp cut-off; inactive means mostly below about 40%
TAAR1 ag confirm: confirmation of human TAAR1 agonists; hit rate 82% among 2,400; shares compounds with TAAR1 agonist; AID 651783; CHO RD-HGA16 TAAR1, Fluo-8 calcium fluorescence; scaled: DMSO 0%, maximal phenethylamine 100%; activation, % at 3 µM;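 active means activation above a cutoff set at the run's mean compound activation plus 3 SD, cut at about 39% in these data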
Ga16 nonsel ag: nonselective agonist in parental cells, TAAR1 agonist counter-screen | shares compounds with TAAR1 agonist | CHO-Ga16 parental, Fluo-8 calcium fluorescence; normalized to maximal ATP response, DMSO zero | activation, % at 3 µM | hit rate 50% among 2,400;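 active means activation above the run cutoff, the mean activation over all tested wells plus 3 SD, cut at about 12% in these data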
TAAR1 desensitize: TAAR1 response desensitization, agonist counter-screen; shares compounds with TAAR1 agonist; CHO RD-HGA16 hTAAR1, Fluo-8 calcium, beta-PEA response inhibition; inhibition, % at 3 µM; hit rate 46% among 2,400;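 active means inhibition above the run cutoff, the mean inhibition of all test compounds plus 3 SD, cut at about 49% in these data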;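 further: beta-PEA stimulus applied at its EC80; loss of beta-PEA calcium signal after compound pretreatment read as receptor desensitization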
Ga16 antag count: nonselective Ga16 antagonism, counter-screen; shares compounds with TAAR1 agonist; CHO-Ga16 ATP-induced calcium, Fluo-8 fluorescence; inhibition, % at 3 µM; hit rate 39% among 2,400; AID 651952;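 active means inhibition above the plate's mean compound inhibition plus 3 SD, computed per plate, cut at about 22% in these data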
Large screens that a line does not name were inactive (follow-up assays come after a bar, where shown).

Cc1cc(=O)[nH]c(SCC(=O)N2CCCC(C)C2)n1 (centres undefined)	TAAR1 agonist 75 | TAAR1 ag confirm 39 | Ga16 nonsel ag inactive | TAAR1 desensitize inactive | Ga16 antag count inactive
Cc1ccc(NC(=S)N(CCCN2CCCC(C)C2)Cc2ccco2)cc1C (centres undefined)	none
COc1ccccc1CCNC(=O)C(=O)NCC1OCCN1S(=O)(=O)c1cccs1 (centres undefined)	TAAR1 agonist 72 | TAAR1 ag confirm 74 | Ga16 nonsel ag inactive | TAAR1 desensitize inactive | Ga16 antag count inactive
Cc1ccc(-n2c(=O)cc(N3CCc4ccccc4C3)[nH]c2=O)cc1	TAAR1 agonist 87 | TAAR1 ag confirm inactive | Ga16 nonsel ag inactive | TAAR1 desensitize inactive | Ga16 antag count inactive
CC(C)Cn1c(N)c(C(=O)COC(=O)c2ccccc2C(=O)c2ccccc2)c(=O)n(C)c1=O	none (no result: GPR7 antagonist)
Cc1ccc(NC(=O)c2ccc(S(=O)(=O)N3CCCCC3)cc2)cc1	TAAR1 agonist 48 | TAAR1 ag confirm inactive | Ga16 nonsel ag inactive | TAAR1 desensitize inactive | Ga16 antag count inactive
COc1ccc(C(=O)CC(=O)C(=O)Nc2ccccc2C(F)(F)F)cc1	TAAR1 antagonist 73, TAAR1 agonist 94 | TAAR1 ag confirm 132 | Ga16 nonsel ag 120 | TAAR1 desensitize 87 | Ga16 antag count 77
COc1cc(S(=O)(=O)Nc2ncccc2C)c(OC)cc1Cl	none
CCN1CCc2c(OCC(=O)Nc3ccccc3)cccc2C1=O	none
Cc1ccccc1NC(=O)N1CCc2ccccc2C1	TAAR1 agonist 84 | TAAR1 ag confirm 63 | Ga16 nonsel ag inactive | TAAR1 desensitize inactive | Ga16 antag count inactive
COc1cc(CNCCc2ccccc2)ccc1OCc1ccc(Cl)nc1	TAAR1 agonist 54 | TAAR1 ag confirm 71 | Ga16 nonsel ag inactive | TAAR1 desensitize inactive | Ga16 antag count inactive
CCOc1ccc(NC(=O)CCn2cccc2)cc1	none
O=C1c2cccc3cccc(c23)C(=O)N1c1nccs1	none
CCOC(=O)C1=C(N)n2c(s/c(=C/c3ccco3)c2=O)=C(C(=O)OC)C1c1ccco1 (centres undefined)	TAAR1 agonist 68 | TAAR1 ag confirm 72 | Ga16 nonsel ag 30 | TAAR1 desensitize 51 | Ga16 antag count 40
CC(=O)c1ccc(N2CCN(S(=O)(=O)c3ccc4c(c3)CC(=O)N4)CC2)cc1	none
CC(=O)C1=C(O)C(CSCc2ccccc2)N(C)C1=O (centres undefined)	none (no result: OX1R antag-1, GPR7 antagonist, CHO parental Ca, OX1R antag-2)
CCN(CC)S(=O)(=O)c1cc(NC(=O)CCc2c(C)noc2C)ccc1C	none (no result: GPR7 antagonist)
OC(CNCCc1ccccc1)c1ccccc1 (centres undefined)	TAAR1 agonist 53 | TAAR1 ag confirm inactive | Ga16 nonsel ag inactive | TAAR1 desensitize inactive | Ga16 antag count inactive
COc1cccc(CNCc2ccc(OC)cc2OC)c1	none
O=C(Cc1ccc([N+](=O)[O-])cc1)N1CCc2ccccc2C1	TAAR1 agonist 55 | TAAR1 ag confirm 74 | Ga16 nonsel ag inactive | TAAR1 desensitize inactive | Ga16 antag count inactive
CC(C)(C)OC(=O)N1CCC(NC(=O)c2[nH]cnc2C(=O)Nc2ccccc2F)CC1	none (no result: OX1R antag-1, GPR7 antagonist, CHO parental Ca, OX1R antag-2)
Cc1ccc2nc3c(cc(C(=O)NC4CCCC4)c(=N)n3C3CCCCC3)c(=O)n2c1	none
O=C(NC(=S)NNC(=O)c1ccccc1O)c1ccccc1	TAAR1 agonist 66 | TAAR1 ag confirm 76 | Ga16 nonsel ag 66 | TAAR1 desensitize inactive | Ga16 antag count inactive
O=C(NCc1ccccc1)Nc1cccn(Cc2c(F)cccc2Cl)c1=O	none
